Published values of several laboratories.
Compare with care: the assays were run in different laboratories.
Target: Muscle, skeletal receptor tyrosine-protein kinase (MUSK, Homo sapiens, UniProt O15146)
Residues used in one study (O15146 24-869): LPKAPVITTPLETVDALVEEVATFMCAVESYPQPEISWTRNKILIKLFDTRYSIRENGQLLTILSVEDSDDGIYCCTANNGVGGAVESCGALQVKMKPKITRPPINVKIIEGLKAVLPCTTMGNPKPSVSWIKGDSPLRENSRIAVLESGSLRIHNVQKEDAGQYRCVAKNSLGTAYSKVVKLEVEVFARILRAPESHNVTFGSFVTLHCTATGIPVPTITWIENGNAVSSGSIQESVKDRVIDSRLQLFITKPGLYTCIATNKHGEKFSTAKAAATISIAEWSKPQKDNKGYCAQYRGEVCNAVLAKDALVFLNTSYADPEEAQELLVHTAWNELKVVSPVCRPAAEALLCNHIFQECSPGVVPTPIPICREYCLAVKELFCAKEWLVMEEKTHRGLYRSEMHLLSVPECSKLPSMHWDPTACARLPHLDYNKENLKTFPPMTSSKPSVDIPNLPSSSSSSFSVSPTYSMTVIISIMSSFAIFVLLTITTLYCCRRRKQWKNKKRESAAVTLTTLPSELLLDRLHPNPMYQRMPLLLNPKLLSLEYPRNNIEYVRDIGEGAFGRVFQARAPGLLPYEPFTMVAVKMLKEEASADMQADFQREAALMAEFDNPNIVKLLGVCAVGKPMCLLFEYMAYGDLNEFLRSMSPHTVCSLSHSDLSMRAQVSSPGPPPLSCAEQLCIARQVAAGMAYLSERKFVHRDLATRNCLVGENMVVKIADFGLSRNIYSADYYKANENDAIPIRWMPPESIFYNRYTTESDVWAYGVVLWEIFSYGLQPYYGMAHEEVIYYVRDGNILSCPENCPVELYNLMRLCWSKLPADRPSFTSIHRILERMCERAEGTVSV

| SMILES | effect on | method | tested at | remaining binding [%] |
| --- | --- | --- | --- | --- |
| CC1CCCN1c1nccc(-c2cnn3ncccc23)n1 (stereo not shown) | binding | – | 1 µM | 100 |
| c1cncc(-c2cccc(Nc3nccc(NC4CCCCC4)n3)c2)c1 | binding | competition with immobilised ligand | 10 µM | 86 |
| CN(C)c1nccc(-c2cnn3ncccc23)n1 | binding | – | 1 µM | 92 |
| CN([C@@H]1CCc2c(CC(=O)O)c3cc(S(C)(=O)=O)ccc3n2C1)S(=O)(=O)c1ccc(F)cc1 | cell-free assay | competition with immobilised ligand | 1 µM | 100 |
| CCN1CCN(Cc2ccc(C(=O)Nc3ccc(C)c(Oc4ccc5c(c4)CC(=O)N5)c3)cc2C(F)(F)F)CC1 | binding | competition with immobilised ligand | 1 µM | 100 |
| C[C@@H]1CCN(c2nccc(-c3cnn4ncccc34)n2)C1 | binding | – | 1 µM | 92 |
| O=C1CCc2cc(Nc3cc(OC4CCOCC4)c([N+](=O)[O-])cc3Cl)ccc2N1 | cell-free assay | competition with immobilised ligand | 1 µM | 100 |
| c1cnn2ncc(-c3ccnc(N4CCC45COC5)n3)c2c1 | binding | – | 1 µM | 80 |
| FC(F)(F)Oc1cccc(-c2cnc3ccc(-c4ccncc4)nn23)c1 | cell-free assay | competition with immobilised ligand | 5 µM | 99 |
| O=C(NCCCN1CCOCC1)c1ccc(Nc2nccc(-c3cc4ccccc4s3)n2)cc1 | binding | competition with immobilised ligand | 1 µM | 77 |
| CCC(=O)N[C@H]1CC[C@@H](C(=O)N(C)c2ccc(-c3nc4ccccc4o3)cc2)C1 | cell-free assay | competition with immobilised ligand | 1 µM | 100 |
| O=C(c1ccc(Nc2ncc(Cl)c(-c3ccc(Cl)s3)n2)cc1)N1CCC(N2CCCC2)CC1 | binding | competition with immobilised ligand | 1 µM | 57 |
| N[C@@H]1CCN(c2nccc(-c3cnn4ncccc34)n2)C1 | binding | – | 1 µM | 100 |
| COc1ccc2c(c1)O[C@@H](c1ccc(OC)c(OC)c1)C[C@H]2NC(=O)C1(c2ccc3c(c2)OC(F)(F)O3)CC1 | cell-free assay | competition with immobilised ligand | 1 µM | 94 |
| O=C(Nc1c[nH]nc1C(=O)NC1CCNCC1)c1cc(F)cc(F)c1 | binding | competition with immobilised ligand | 1 µM | 88 |
| Cc1cnn2ncc(-c3ccnc(N(C)C)n3)c2c1 | binding | – | 1 µM | 79 |
| O=C(NS(=O)(=O)c1ccc(NCC2CCOCC2)c([N+](=O)[O-])c1)c1ccc(N2CCN(Cc3ccc(C(F)(F)F)cc3-c3ccc(Cl)cc3)CC2)cc1Oc1cnc2[nH]ccc2c1 | cell-free assay | competition with immobilised ligand | 1 µM | 98 |
| COc1cnc(Nc2cccc(S(N)(=O)=O)c2)nc1N1CCN(c2ccccc2)C(=O)C1 | binding | competition with immobilised ligand | 1 µM | 99 |
| CCS(=O)(=O)c1cc2cc(C[C@](O)(CC(C)(C)c3ccc(F)cc3C(N)=O)C(F)(F)F)[nH]c2cn1 | cell-free assay | competition with immobilised ligand | 1 µM | 94 |
| Cc1cnc(Nc2ccc(C(=O)N3CCC(N4CCCC4)CC3)cc2)nc1-c1cc2ccccc2s1 | binding | competition with immobilised ligand | 1 µM | 30 |
| COc1ncc2cc3ccccc3nc2c1C#N | cell-free assay | competition with immobilised ligand | 5 µM | 100 |
| C=CC(=O)N1CCC(C(=O)NCC(=O)N2CCN(c3nc(-c4cnc(N)nc4C(F)F)nc(N4CCOCC4)n3)CC2)CC1 | binding | competition with immobilised ligand | 1 µM | 79 |
